From the RNAGym collection of RNA variant scans (doi:10.1126/science.aae0568)
This sample holds only a part of the variants without activity.

B1: tRNA (parent)
chain: GUUCCGUUGGCGUAAUGGUAACGCGUCUCCCUCCUAAGGAGAAGACUGCGGGUUCGAGUCCCGUACGGAACG

Variants of: B1
Experiment: yeast fitness relative to wild type (ratio to wild type); higher = fitter; tRNA-Arg(CCU), competitive growth, 37 C, YPD
Outline: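 Variants of the tRNA-Arg(CCU) gene were chemically synthesised with a 3% per-site mutation rate across 69 sites and placed at the native genomic locus in Saccharomyces cerevisiae. Six parallel replicates of the pooled strains were competed in YPD at 37°C for 24 hours, and gene amplicons from the start and end populations were read by 100-nucleotide paired-end sequencing. Darwinian fitness relative to wild type was derived from changes in genotype frequencies. Genotypes required ≥ 100 starting reads, and estimates < 0.5 were set to 0.5.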

Yeast fitness, 0.547:
GUUCCGUUGGCGUAAUAGUAACGCGUCUCCCUCCUAAGGAGAAGACUGCGGGUUAGAGUCCCGUACGGAACG [G17A C55A]

Yeast fitness, 0.647:
GUUCCGUUGGCGUAAUAGUAACGCGUCUCCCUCCUAAGGAGAAGACUGCCGGUUCGAGUCCCGUACGGAACG [G17A G50C]

Yeast fitness, 0.533:
GUUCCGUUGGCGUAAUAGUAACGUGUCUGCCUCCUAAGGAGAAGACUGCGGGUUCGAGUCCCGUACGGAACG [G17A C24U C29G]

Yeast fitness, 0.832:
GUUCCGUUGGCGUAAUAGUAACGCGUCUUCCUCCUAAGGAGAAGACUGCGGGUUCGAGUCCCGUACGGAACG [G17A C29U]

Yeast fitness, 0.603:
GUUCCGUUGGCGUAAUAGUAAUGCGUCUCCCUCCUAAGGAGAAGGUUGCGGGUUCGAGUCCCGUACGGUACG [G17A C22U A45G C46U A69U]

Yeast fitness, 0.712:
GUUCCGUUGGCGUAAUAGUAACGCGUCUCCCUCCUAAGGAGAAGAGUGCGGGUUCGAGUCCCGUACGGAACG [G17A C46G]

Yeast fitness, ≤ 0.5:
GUUCCGUUGGCGUAAUAGUAACGCGUCUCUCUCCUAAGGAGCAGACUGCGGGUUCGAGUCCCGUACGGAACG [G17A C30U A42C]
GUUCCGUUGGCGUAAUAGUAACGCGUCUCCCUGCUAAGGAGAAGACUGCGGGUUCGAGUCCCGUAUGGAACG [G17A C33G C66U]
GUUCCGUUGGCGUAAUAGUAACGCGUCUCCCUACUAUGGAGAAGACUGCGGGUUCGGGUCCCGUACGGAACG [G17A C33A A37U A57G]
GUUCCGUUGGCGUAAUAGUAACGCGUGUCCCUCCUAAGGAGAAGACUGCGGGUUCGAGUCUCGUACGGAACG [G17A C27G C61U]
GUUCCGUUGGCGUAAUAGUAACGCGUCUCCGUCCUAAGGAGAAGACUGCGGGUUCGAGUCCCGUACGAAACG [G17A C31G G68A]
GUUCCGUUGGCGUAAUAGUAACGCGUCUCGCUCCUAAGGAGAAGGCUGCGGGUUCGAGUCCCGUUCGGAACG [G17A C30G A45G A65U]
GUUCCGUUGGCGUAAUAGUAAUGCGUAUCGCUCCUAAGGAGAAGACUGCGGGUUCGAGUCCCGUAGGGAACG [G17A C22U C27A C30G C66G]
GUUCCGUUGGCGUAAUAGUAACGCGUCUCCCUCCUAAGGAGAAGACUGCGGGUUUGAGUCCUGUACGGAACG [G17A C55U C62U]
GUUCCGUUGGCGUAAUAGUAACGCGUCUCCAUCCUAAGGAGAAGACUCCGGGUUCGAGUCCCGUACGGAACG [G17A C31A G48C]
GUUCCGUUGGCGUAAUAGUAACGCGUCUCCCUGCUAAGGUGAAGACUGCGCGUUCGAGUCCCGUACGGAACG [G17A C33G A40U G51C]
GUUCCGUUGGCGUAAUAGUAAUGCGUCCCCCUCCUAAGGAGAAGACUGCGGGUGCGCGUCCCGUACGGAACG [G17A C22U U28C U54G A57C]
GUUCCGUUGGCGUAAUAGUAACGCGUCUCCCUUCUAAGGAGAUGACUGCGGGUUCGGGUCCCGUACUGAACG [G17A C33U A43U A57G G67U]
GUUCCGUUGGCGUAAUAGUAACGCGUCUCCCUCCUAAGGAGAAGACUGCGGGUUGGAGUCCCGUACGGAACG [G17A C55G]
GUUCCGUUGGCGUAAUAGUAACGCGUCUCGCUCCUAAGGAGAAGGCUGCGGGUUCGAGUCGCGUACGGAACG [G17A C30G A45G C61G]
GUUCCGUUGGCGUAAUAGUAAUGCGUCUCCCUCCUAUGGAGAAGACAGCGGGUUCGAGUCCCGUACGCAACG [G17A C22U A37U U47A G68C]
GUUCCGUUGGCGUAAUAGUAACGCGUCUCCCUGCUAAGGUGAAGGCUGCGGGUUCGAGUCCCGUGCGGAACG [G17A C33G A40U A45G A65G]
GUUCCGUUGGCGUAAUAGUAACGCGUCUCCCUCAUAAGGAGAAGACUGCGGUUUCGAGUCCCGUACGGAACG [G17A C34A G52U]
GUUCCGUUGGCGUAAUAGUAACGCGUGUCCCUCCUAAGGAGAAGAGUGCGGGUUCGAGUCCCGUGCGGAACG [G17A C27G C46G A65G]
GUUCCGUUGGCGUAAUAGUAACGCGUCUCCCUCCUAAGGAGAAGACUGCGGGUUCGAGUGGCGUACGGAACG [G17A C60G C61G]
GUUCCGUUGGCGUAAUAGUAACGCGUCUCACUCCUAAGGAGAAGACUGCGGGUUCGAGUCCCGUAUGGAGCG [G17A C30A C66U A70G]
GUUCCGUUGGCGUAAUAGUAAUGCGUAUCGCUCCUAAGGAGAAGACUGAGGGUUCGAGUCCCGUACGGAACG [G17A C22U C27A C30G C49A]
GUUCCGUUGGCGUAAUAGUAACGCGUCUGCCUCCUAAGGAGAAGACUGCGGGUUCGAGGCGUGUACGGAACG [G17A C29G U59G C61G C62U]
GUUCCGUUGGCGUAAUAGUAACGCGUCUCCUUCCUAAGGAGAAGACUGCGGAUUCGAGUCCCGUACGGAACG [G17A C31U G52A]
GUUCCGUUGGCGUAAUAGUAAUGCGUCCCCCUCCUAAGGAGAAGACUGCGGGUUCGAGUCCCGUUCGGAACG [G17A C22U U28C A65U]
GUUCCGUUGGCGUAAUAGUAACGCGUCUCCCUGCUGAGGAGAAGACUGCGGGUUCGAGUCCCAUACGGAACG [G17A C33G A36G G63A]
GUUCCGUUGGCGUAAUAGUAACGCGUCUCACUCCUAAGGAGAAGACUGCGGGUUCGUAUCCCGUACGGAACG [G17A C30A A57U G58A]

Yeast fitness, 0.607:
GUUCCGUUGGCGUAAUAGUAACGCGUCUCCCUUCUAAGGAGAAGACUGCGGGUUCGAGUCCCGUACGGAACG [G17A C33U]

Yeast fitness, 0.878:
GUUCCGUUGGCGUAAUAGUAACGCGUCUCCCUCCUAAGGAGAAGAUUGCGGGUUCGAGUCCCGUACGGAACG [G17A C46U]

Yeast fitness, 0.586:
GUUCCGUUGGCGUAAUAGUAACGCGUCUCCCUCCUAAGGAGAAGACUGCGGGUUCGAGUGCCGUACGGAACG [G17A C60G]

Yeast fitness, 0.658:
GUUCCGUUGGCGUAAUAGUAACGCGUCUCCUUCCUAAGGAGAAGACUGCGGGUUCGAGUCCCGUACGGACCG [G17A C31U A70C]

Yeast fitness, 0.611:
GUUCCGUUGGCGUAAUAGUAACGCCUCUCCCUCCUAAGGAGAAGACUGCGGGUUCGAGUCCCGUCCGGAACG [G17A G25C A65C]
